Data reported in publication PMC2172527 (The Journal of Cell Biology, 2004).
Entries after “also recorded” stand apart in the source; their conditions may differ. Ends that are not written are not given here.

Experiments:
talin = assay: GST-PIPKIγ tail pull-down, rat brain extract; assay type: binding; details: rat brain protein extracts; Western blot and Coomassie blue, Fig. 1 A, B
Outline: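 Bait: human PIPKIγ tail (aa 635–662) expressed as a GST fusion and purified, with GST alone as control. Used for affinity pull-down from lamprey spinal cord or rat brain extracts. Bound proteins were run on protein gels, then Coomassie blue stained or Western blotted with anti-talin antibody TD77.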

[1] = target: PIPKIγ (90-kD protein doublet); assay: GST-talin head pull-down, lamprey extract; assay type: binding; details: Western blot with anti-PIPKIγ antibody, Fig. 1 E
Outline: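 Bait: human talin 2 head (aa 1–438) expressed as a GST fusion and purified, with GST alone as control. Used for affinity purification from lamprey extract alongside a load lane. Eluates were Western blotted with an in-house anti-PIPKIγ antibody to detect the 90-kD doublet.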

[2] = system: lamprey reticulospinal synapses; assay: EM of stimulated synapses in microinjected axons; assay type: cell-based, lamprey (Ichthyomyzon unicuspis); details: GST-talin head-injected axons, estimated 0.5–2.5 μM; Fig. 5

GST-PIPKIγ tail: GST fusion protein of human PIPKIγ tail (aa 635–662), the 28-aa COOH-terminal tail ({GST}-ATDIYFPTDERSWVYSPLHYSAQAPPAS)
affinity purification of talin (in words) (talin): purification of the upper talin band; also recorded: Talin was the only major band retained

B1: GST-talin head: human talin 2 head (aa 1–438) expressed as GST fusion protein (protein)
chain: MVALSLKICVRHCNVVKTMQFEPSTAVYDACRVIRERVPEAQTGQASDYGLFLSDEDPRKGIWLEAGRTLDYYMLRNGDILEYKKKQRPQKIRMLDGSVKTVMVDDSKTVGELLVTICSRIGITNYEEYSLIQETIEEKKEEGTGTLKKDRTLLRDERKMEKLKAKLHTDDDLNWLDHSRTFREQGVDENETLLLRRKFFYSDQNVDSRDPVQLNLLYVQARDDILNGSHPVSFEKACEFGGFQAQIQFGPHVEHKHKPGFLDLKEFLPKEYIKQRGAEKRIFQEHKNCGEMSEIEAKVKYVKLARSLRTYGVSFFLVKEKMKGKNKLVPRLLGITKDSVMRVDEKTKEVLQEWPLTTVKRWAASPKSFTLDFGEYQESYYSVQTTEGEQISQLIAGYIDIILKKKQSKDRFGLEGDEESTMLEESVSPKKSTILQQQ
modifications: left off: GST, end not stated, kept
affinity purification of PIPKIγ 90-kD doublet (in words) [1]: specifically affinity purified | clathrin-mediated endocytosis at stimulated synapses (in words) [2]: a perturbation of clathrin-mediated endocytosis at synapses similar to that observed with PIPK pep
